Test results from ChEMBL document CHEMBL3616369, “N-O-Isopropyl Sulfonamido-Based Hydroxamates as Matrix Metalloproteinase Inhibitors: Hit Selection and in Vivo Antiangiogenic Activity” (J Med Chem, 2015).
pIC50: −log10 of the molar value. Active and inactive are the calls of the source. The rule behind the calls is not given here.

How the values were obtained:
[1] = molecular target: Stromelysin-1 (Homo sapiens, UniProt P08254); assay: Inhibition of recombinant human activated-MMP3 using Mca-Lys-Pro-Leu-Gly-Leu-Dap(Dnp)-Ala-Arg-NH2 as fluorogenic substrate incubated for 4 hrs followed by substrate addition measured every 10 secs for 20 mins by fluorometric assay
Chain of Stromelysin-1 (P08254 whole entry): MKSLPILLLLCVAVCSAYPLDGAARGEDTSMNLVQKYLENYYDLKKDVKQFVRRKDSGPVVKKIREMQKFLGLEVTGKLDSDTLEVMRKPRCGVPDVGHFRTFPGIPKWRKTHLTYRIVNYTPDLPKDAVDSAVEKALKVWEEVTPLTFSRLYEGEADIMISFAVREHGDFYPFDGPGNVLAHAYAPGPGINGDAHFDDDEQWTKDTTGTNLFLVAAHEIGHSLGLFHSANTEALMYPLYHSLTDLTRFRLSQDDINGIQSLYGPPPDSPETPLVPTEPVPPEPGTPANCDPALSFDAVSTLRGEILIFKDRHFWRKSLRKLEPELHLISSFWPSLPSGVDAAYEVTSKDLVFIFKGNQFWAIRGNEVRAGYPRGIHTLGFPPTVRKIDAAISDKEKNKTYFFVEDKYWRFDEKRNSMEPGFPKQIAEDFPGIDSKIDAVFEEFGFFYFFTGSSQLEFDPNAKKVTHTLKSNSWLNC
In short: (§1)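 Recombinant human MMPs. Pro-forms activated with APMA: MMP-2 2 mM 1 h, MMP-9 1 mM 1 h, MMP-1 2 mM 2 h, MMP-13 1 mM 35 min, all 37 °C. MMP-3 activated with trypsin 4.4 µg/mL 30 min, then soybean trypsin inhibitor. Final enzyme 0.5 (MMP-2), 1.3 (MMP-9), 1.0 (MMP-14cd), 2.0 (MMP-1), 0.66 (MMP-13), 5 nM (MMP-3). Preincubated with inhibitor 4 h at 25 °C in Tris 50 mM pH 7.5, NaCl 150 mM, CaCl2 10 mM, Brij 35 0.05%, DMSO 1%. Substrate 2 µM final; fluorescence (ex 325/em 395 nm) every 10 s for 20 min. IC50 from vi/vo = 1/(1+[I]/IC50).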

[2] = molecular target: T1, Matrix metalloproteinase-9 (Homo sapiens, UniProt P14780); assay: Inhibition of recombinant human activated-MMP9 using Mca-Lys-Pro-Leu-Gly-Leu-Dap(Dnp)-Ala-Arg-NH2 as fluorogenic substrate incubated for 4 hrs followed by substrate addition measured every 10 secs for 20 mins by fluorometric assay; in short: as §1
T1 sequence (P14780 whole entry): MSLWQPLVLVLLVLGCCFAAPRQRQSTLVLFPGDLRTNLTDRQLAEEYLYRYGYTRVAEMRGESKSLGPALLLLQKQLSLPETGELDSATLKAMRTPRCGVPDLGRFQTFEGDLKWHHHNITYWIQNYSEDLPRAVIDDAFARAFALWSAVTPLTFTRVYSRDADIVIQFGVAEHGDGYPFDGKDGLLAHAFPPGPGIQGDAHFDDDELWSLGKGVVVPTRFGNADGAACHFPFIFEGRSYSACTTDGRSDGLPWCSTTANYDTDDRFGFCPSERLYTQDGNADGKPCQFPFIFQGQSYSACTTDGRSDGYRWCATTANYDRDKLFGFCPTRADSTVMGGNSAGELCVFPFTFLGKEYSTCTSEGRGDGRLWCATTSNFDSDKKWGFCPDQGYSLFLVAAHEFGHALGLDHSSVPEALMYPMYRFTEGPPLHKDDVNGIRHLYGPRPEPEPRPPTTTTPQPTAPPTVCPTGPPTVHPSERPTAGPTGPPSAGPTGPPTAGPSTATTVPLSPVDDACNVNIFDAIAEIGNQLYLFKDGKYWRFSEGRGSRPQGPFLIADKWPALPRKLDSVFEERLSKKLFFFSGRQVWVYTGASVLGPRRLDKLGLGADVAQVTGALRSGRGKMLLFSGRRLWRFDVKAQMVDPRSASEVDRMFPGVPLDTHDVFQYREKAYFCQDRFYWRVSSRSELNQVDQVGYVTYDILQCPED

[3] = molecular target: T2, Interstitial collagenase (Homo sapiens, UniProt P03956); assay: Inhibition of recombinant human activated-MMP1 using Mca-Lys-Pro-Leu-Gly-Leu-Dap(Dnp)-Ala-Arg-NH2 as fluorogenic substrate incubated for 4 hrs followed by substrate addition measured every 10 secs for 20 mins by fluorometric assay; in short: as §1
T2 sequence (P03956 whole entry): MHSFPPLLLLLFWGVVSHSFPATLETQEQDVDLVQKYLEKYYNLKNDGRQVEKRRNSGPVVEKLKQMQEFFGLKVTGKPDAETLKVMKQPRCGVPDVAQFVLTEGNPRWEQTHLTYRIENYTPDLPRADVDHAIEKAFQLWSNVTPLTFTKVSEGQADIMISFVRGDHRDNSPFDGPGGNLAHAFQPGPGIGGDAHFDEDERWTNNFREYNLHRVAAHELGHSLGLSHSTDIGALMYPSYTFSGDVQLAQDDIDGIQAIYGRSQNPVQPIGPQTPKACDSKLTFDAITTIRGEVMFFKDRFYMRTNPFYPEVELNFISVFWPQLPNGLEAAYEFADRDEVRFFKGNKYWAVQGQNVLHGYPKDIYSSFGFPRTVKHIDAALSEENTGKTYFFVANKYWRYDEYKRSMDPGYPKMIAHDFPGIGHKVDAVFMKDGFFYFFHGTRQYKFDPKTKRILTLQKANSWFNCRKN

[4] = molecular target: T3, 72 kDa type IV collagenase (Homo sapiens, UniProt P08253); assay: Inhibition of recombinant human activated-MMP2 using Mca-Lys-Pro-Leu-Gly-Leu-Dap(Dnp)-Ala-Arg-NH2 as fluorogenic substrate incubated for 4 hrs followed by substrate addition measured every 10 secs for 20 mins by fluorometric assay; in short: as §1
Target sequence in this assay (P08253 whole entry, the tested form may be a part): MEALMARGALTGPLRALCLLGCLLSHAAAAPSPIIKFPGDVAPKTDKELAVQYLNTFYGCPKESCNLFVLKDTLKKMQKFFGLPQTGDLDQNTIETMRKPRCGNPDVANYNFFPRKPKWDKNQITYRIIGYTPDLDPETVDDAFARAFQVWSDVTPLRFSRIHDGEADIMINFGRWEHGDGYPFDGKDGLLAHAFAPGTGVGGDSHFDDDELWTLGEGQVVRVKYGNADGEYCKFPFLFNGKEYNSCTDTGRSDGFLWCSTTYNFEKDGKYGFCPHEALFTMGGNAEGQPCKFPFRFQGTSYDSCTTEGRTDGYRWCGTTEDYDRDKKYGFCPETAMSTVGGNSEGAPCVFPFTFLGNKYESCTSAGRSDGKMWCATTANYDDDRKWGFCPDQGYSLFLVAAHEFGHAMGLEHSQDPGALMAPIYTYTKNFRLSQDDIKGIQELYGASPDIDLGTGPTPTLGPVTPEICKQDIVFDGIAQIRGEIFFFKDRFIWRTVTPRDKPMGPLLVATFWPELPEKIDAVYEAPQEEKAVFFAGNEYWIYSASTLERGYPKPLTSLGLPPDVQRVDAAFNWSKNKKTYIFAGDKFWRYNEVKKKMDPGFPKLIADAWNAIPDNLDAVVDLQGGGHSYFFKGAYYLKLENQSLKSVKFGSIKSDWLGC

[5] = molecular target: Matrix metalloproteinase-14 (Homo sapiens, UniProt P50281); assay: Inhibition of recombinant human catalytic domain MMP14 using Mca-Lys-Pro-Leu-Gly-Leu-Dap(Dnp)-Ala-Arg-NH2 as fluorogenic substrate incubated for 4 hrs followed by substrate addition measured every 10 secs for 20 mins by fluorometric assay; in short: as §1
[6] = molecular target: T1, Matrix metalloproteinase-9; assay: Inhibition of MMP9 gelatinase activity in human HUVEC by gel zymography
In short: (§2)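 Gelatin zymography on 10% polyacrylamide gels with 0.1% gelatin and SDS, samples unheated. Gels renatured 30 min at room temperature. Either untreated-HUVEC conditioned medium run and gel lane slices developed overnight at 37 °C in developing buffer containing inhibitor, or medium from inhibitor-treated HUVEC developed overnight without inhibitor. Coomassie stained; bands quantified by densitometry.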

[7] = tested on: HUVEC; assay: Inhibition of FBS-induced capillary-like network organization in human HUVEC at 0.001 to 10 uM after 6 hrs by matrigel assay; assay type: functional, cell-based
In short: (§3)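 Matrigel (10 mg/mL) polymerized 1 h at 37 °C. HUVEC (50x10^4/well) in complete medium with 10% FBS, with or without inhibitor at various concentrations, layered on top. After 6 h, capillary-like organization imaged by inverted microscope; mesh number counted as tubulogenic efficiency.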

[8] = tested on: HUVEC; assay: Inhibition of cell migration in human HUVEC at 0.001 to 10 uM after 6 hrs using modified Boyden chambers; assay type: functional, cell-based
In short: (§4)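 Modified Boyden chamber. HUVEC (5x10^4), PBS-washed, in serum-free medium with or without inhibitor in upper compartment; 10% FBS or serum-free medium below. 8 µm polycarbonate filters coated with collagen 50 µg/mL (migration, 6 h) or matrigel 1 mg/mL (invasion, overnight). Cells on lower surface ethanol-fixed, stained, counted blind in eight fields. Three experiments in duplicate; one-way ANOVA.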

[9] = molecular target: T3, 72 kDa type IV collagenase; assay: Inhibition of MMP2 gelatinase activity in human HUVEC by gel zymography; in short: as §2
Target sequence in this assay (P08253 110-660 limits assumed): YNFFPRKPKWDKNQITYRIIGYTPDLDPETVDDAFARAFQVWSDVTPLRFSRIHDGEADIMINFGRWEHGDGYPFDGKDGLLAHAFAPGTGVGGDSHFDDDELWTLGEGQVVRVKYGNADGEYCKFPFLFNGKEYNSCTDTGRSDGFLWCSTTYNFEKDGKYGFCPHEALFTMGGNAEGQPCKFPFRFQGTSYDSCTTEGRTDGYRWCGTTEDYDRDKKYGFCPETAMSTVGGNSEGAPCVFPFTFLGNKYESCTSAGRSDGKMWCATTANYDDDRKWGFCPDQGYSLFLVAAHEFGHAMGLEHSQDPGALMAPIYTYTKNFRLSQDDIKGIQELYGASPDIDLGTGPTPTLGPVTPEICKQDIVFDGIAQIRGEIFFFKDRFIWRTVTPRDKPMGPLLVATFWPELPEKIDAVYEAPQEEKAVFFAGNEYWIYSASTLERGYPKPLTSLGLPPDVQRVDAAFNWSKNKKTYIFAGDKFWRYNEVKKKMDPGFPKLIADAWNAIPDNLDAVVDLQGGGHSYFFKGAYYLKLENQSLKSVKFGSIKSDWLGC

[10] = tested on: HUVEC; assay: Inhibition of FBS-induced cell invasion in human HUVEC after overnight incubation using modified Boyden chambers; assay type: functional, cell-based; in short: as §4
[11] = molecular target: T3, 72 kDa type IV collagenase; assay: Inhibition of MMP2 gelatinase activity in human HUVEC at 0.1 uM by gel zymography; in short: as §2
Target sequence in this assay (P08253 110-660 limits assumed): as above

[12] = molecular target: T1, Matrix metalloproteinase-9; conditions: HUVEC, 0.1 uM
[13] = tested on: HUVEC; assay: Inhibition of FBS-induced network efficiency of human HUVEC assessed as reduction of number of meshes at 0.001 to 10 uM after 6 hrs by matrigel assay; assay type: functional, cell-based; in short: as §3

| SMILES | pIC50 [1] | pIC50 [2] | pIC50 [3] | pIC50 [4] | pIC50 [5] | inhibition [6] | inhibition [9] | inhibition [11] | inhibition [12] | inhibition [7] | inhibition [8] | inhibition [10] | inhibition [13] |
| --- | --- | --- | --- | --- | --- | --- | --- | --- | --- | --- | --- | --- | --- |
| CC(C)ON([C@H](CCNC(=O)Cc1ccccc1)C(=O)NO)S(=O)(=O)c1ccc(-c2ccccc2)cc1 | 6.92 | 8.19 | 5.89 | 8.85 |  |  |  |  |  |  |  |  |  |
| COc1ccc(-c2ccc(S(=O)(=O)N(OC(C)C)[C@H](CCNC(=O)Cc3ccccc3)C(=O)NO)cc2)cc1 | 7.44 | 8.54 | 5.85 |  | 7.60 |  |  |  |  |  |  |  |  |
| COc1ccc(-c2ccc(S(=O)(=O)N(OC(C)C)[C@H](CCNC(C)=O)C(=O)NO)cc2)cc1 | 7.70 | 8.70 | 6.18 |  | 7.64 | Dose-dependent effect | Dose-dependent effect | Active | Active | Active | Active | Dose-dependent effect | Active |

Now from value to compound, other results behind:

| pIC50 [1] | pIC50 [2] | pIC50 [3] | pIC50 [4] | pIC50 [5] | inhibition [6] | inhibition [9] | inhibition [11] | inhibition [12] | SMILES | inhibition [7] | inhibition [8] | inhibition [10] | inhibition [13] |
| --- | --- | --- | --- | --- | --- | --- | --- | --- | --- | --- | --- | --- | --- |
| 6.35 | 8.05 | 6.11 | 8.82 |  |  |  |  |  | CC(C)ON([C@H](CCNC(=O)c1ccccc1)C(=O)NO)S(=O)(=O)c1ccc(-c2ccccc2)cc1 |  |  |  |  |
| 7.15 | 8.07 | 6.49 | 9.00 |  |  |  |  |  | CC(C)ON([C@H](CCNS(C)(=O)=O)C(=O)NO)S(=O)(=O)c1ccc(-c2ccccc2)cc1 |  |  |  |  |
